This note sets out measurements from ChEMBL document CHEMBL1138243, “Design of mechanism-based inhibitors of transthyretin amyloidosis: studies with biphenyl ethers and new structural templates” (J Med Chem, 2007).

The source made the active and inactive calls. The calls are words filed in the database; no cut-off is given here.

Assay [1] can be described thus: Cytotoxicity against TTR-induced […] cells assessed as viability at 50 uM after 72 hrs. It counts as functional. Conditions: Mus musculus, N2a, read-out: Activity.
Assay [2] has as its target T1, Transthyretin (Homo sapiens, UniProt P02766). The assay is described as follows: Binding affinity to transthyretin at pH 4.4. In short, it runs like this:
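Kd at pH 4.4 measured by fluorescence titration of TTR. Data were fitted to the Adair equation for two binding sites, giving Kd1 and Kd2. Experiments were run in triplicate.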

Assay [3] deals with T1, Transthyretin. The assay is described as follows: Inhibition of transthyretin fibril formation at pH 4.4 at 50 uM. Type of assay: functional. Also noted: scale not given: the % may be the effect or the level left.
Assay [4] concerns the target T1, Transthyretin. The assay is described as follows: Stabilization of urea-induced transthyretin dissociation at 5.4 uM at pH 7.2 after […] relative to control.
Assay [5] has as its target T1, Transthyretin. The assay is described as follows: Inhibition of fibril elongation of preformed transthyretin at […] after 72 hrs by turbidity assay. Type of assay: functional.
Another assay relates to Neuro2a. The assay is described as follows: Cytotoxicity against […] cells at 50 uM. Type of assay: functional, cell-based. Conditions: Mus musculus.
Assay [6] has as its target T1, Transthyretin. Description: Inhibition of transthyretin fibril formation assessed as turbidity at 21.6 uM at pH 4.4 after 3 hrs. It counts as functional. In short, it runs like this:
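Kinetics run with 7.2 µM TTR plus 21.6 µM inhibitor at pH 4.4, 37 °C. Turbidity at 340 nm was followed for 3 h. Initial fibrillization rate came from the linear slope of A340 versus time. Three experiments in triplicate.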

Assay [7] has as its target T1, Transthyretin. Description: Inhibition of transthyretin amyloidosis assessed as fibril formation at 21.6 uM at pH 4.4 relative to control. It counts as functional. Also noted: scale not given: the % may be the effect or the level left. In short, it runs like this: (§1)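 WT TTR tetramer (7.2 µM) in pH 7 phosphate/KCl/EDTA was preincubated 1 h at 25 °C with inhibitor (7.2 or 21.6 µM; 1:1 or 1:3) in 1% DMSO. It was then diluted with pH 4.4 acetate/KCl/EDTA buffer and held stagnant 72 h at 37 °C. Turbidity was read at 340 nm as % fibril formation versus untreated (100%). Mean of five experiments.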

Assay [8] has as its target T1, Transthyretin. Description: Inhibition of transthyretin amyloidosis assessed as fibril formation at 7.2 uM at pH 4.4 relative to control. It counts as functional. Details: scale not given: the % may be the effect or the level left. The procedure, abridged: as §1
Assay [9] addresses T1, Transthyretin. Description: Stabilization of urea-induced transthyretin dissociation at 5.4 uM at pH 7.2 after 1 hr relative to control.
Assay [10] deals with T1, Transthyretin. Description: Inhibition of transthyretin fibril formation at pH 4.4. It counts as functional.
The target of assay [11] is T1, Transthyretin. The assay is described as follows: Inhibition of transthyretin amyloidosis assessed as fibril formation pH 4.4 at 100 uM. Type of assay: functional. The procedure, abridged:
(§2)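 Library screen of acid-mediated TTR fibril formation at pH 4.4 with inhibitor at 100 µM. TTR was at 7.2 µM.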

In assay [12] the target is T1, Transthyretin. The assay is described as follows: Inhibition of transthyretin fibril formation at pH 4.4 at 100 uM. Type of assay: functional. The procedure, abridged: as §2

Take `COc1cc(CCl)ccc1Oc1ccccc1`: the viability at 50 µM in assay [1] is 86%. Moreover, the Kd entry on Transthyretin [2] is reported as “Active”. Moreover, the Activity was 0% on Transthyretin [3]; below 5% at Transthyretin [4]; “Not toxic” in the assay with Neuro2a; 0% on Transthyretin [7]; 25% at Transthyretin [8]. At Transthyretin [5], the result was Active. Also, the inhibition on Transthyretin [6] is above 80%.

For `O=C(O)c1ccc(Oc2ccc(Cl)cc2Cl)c(O)c1`, in assay [1], the viability at 50 µM was 86%. Also, the Activity was 0% at Transthyretin [3]; 21% at Transthyretin [9]; “Not toxic” in the assay with Neuro2a; 13.3% on Transthyretin [7]; 29% on Transthyretin [8]. Moreover, on Transthyretin [5], the result was Active. The inhibition on Transthyretin [6] was above 80%.

The compound `COc1cc(C(=O)O)ccc1Oc1ccccc1` gave an Activity on Transthyretin [3] of 40%. On Transthyretin [10], this compound registered an IC50 of 41 µM.

For `COc1cc(CCl)ccc1Oc1ccc(Cl)cc1Cl`, the viability at 50 µM in assay [1] came out at 86%. The Activity at Transthyretin [3] was 0%; at Transthyretin [4], below 5%; with Neuro2a, “Not toxic”; on Transthyretin [7], 0%; at Transthyretin [8] it was 26%. Further, at Transthyretin [5], the outcome was Active. Also, the inhibition at Transthyretin [6] is above 80%.

Take `COc1cc(C(=O)O)ccc1Oc1ccc(Cl)cc1Cl`: the viability at 50 µM in assay [1] amounted to 86%. Also, the Activity was 0% at Transthyretin [3]; below 5% on Transthyretin [4]; “Not toxic” in the assay with Neuro2a; 0% at Transthyretin [7]; 10% at Transthyretin [8]. Further, the outcome on Transthyretin [5] was Active. Further, the inhibition on Transthyretin [6] was above 80%.

As for `O=C(O)c1ccc(Oc2ccccc2)c(O)c1`, in assay [1], the viability at 50 µM is 86%. Further, at Transthyretin [2] (read-out: Kd), the Kd is 0.027 µM. For the same compound, the Activity on Transthyretin [3] is 5%; on Transthyretin [4], below 5%; in the assay with Neuro2a, “Not toxic”; on Transthyretin [7], 5%; at Transthyretin [8] it was 32%. The result at Transthyretin [5] was Active. Also, the inhibition on Transthyretin [6] was above 80%. The compound also returned an IC50 at Transthyretin [10] of 3.18 µM.

On to `OCc1ccc(Oc2ccc(Cl)cc2Cl)c(O)c1`, for which, in assay [1], the viability at 50 µM is 86%. The Activity on Transthyretin [3] was 11.5%; at Transthyretin [4], below 5%; in the assay with Neuro2a, “Not toxic”; on Transthyretin [7], 2.6%; at Transthyretin [8], 12%. Further, the result at Transthyretin [5] was Active. Besides, the inhibition on Transthyretin [6] is above 80%.

As to `COc1cc(C=O)ccc1Oc1ccccc1`, the viability at 50 µM in [1] turned out to be 86%. Further, the Activity on Transthyretin [3] was 0%; at Transthyretin [4] it was below 5%; in the assay on Neuro2a, “Not toxic”; at Transthyretin [7], 0%; at Transthyretin [8], 12%. The result at Transthyretin [5] was Active. Further, the inhibition on Transthyretin [6] is above 80%.

Regarding `O=C(Nc1nnc[nH]1)c1c(Cl)ccc(Cl)c1Cl`, the viability at 50 µM in [1] turned out to be 86%. Besides, the Activity at Transthyretin [4] was below 5%; in the assay on Neuro2a it was “Not toxic”; at Transthyretin [7], 3.6%; at Transthyretin [8] it was 11%. The percent fibril formation relative to control at Transthyretin [11] was found to be 11.5%. The outcome on Transthyretin [5] was Active. Also, the figures for the inhibition on Transthyretin [6] and on Transthyretin [12] were above 80% and 88.5%, respectively.

On to `Oc1cc(Cl)ccc1Oc1ccc(Cl)cc1Cl`, for which the Activity on Transthyretin [3] was determined as 41%; on Transthyretin [9], 47%; at Transthyretin [7] it was 66%; on Transthyretin [8] it was 75%. Also, the inhibition at Transthyretin [6] was 62%.

As to `N[C@H](Cc1cc(I)c(Oc2cc(I)c(O)c(I)c2)c(I)c1)C(=O)O`, the Activity at Transthyretin [9] came to 27%; on Transthyretin [7], 7%; at Transthyretin [8], 48%. For the same compound, on Transthyretin [6], the inhibition was 75%.

Regarding `O=Cc1ccc(Oc2ccc(Cl)cc2Cl)c(O)c1`, the viability at 50 µM in assay [1] was determined as 86%. Also, the Activity is 0% at Transthyretin [3]; below 5% at Transthyretin [4]; “Not toxic” in the assay on Neuro2a; 0% on Transthyretin [7]; 0% at Transthyretin [8]. In addition, on Transthyretin [5], the result was Active. Also, the inhibition at Transthyretin [6] is above 80%.

For orientation: Kd means the free concentration of one partner at which half of the binding sites on the other are occupied at equilibrium, for simple one-to-one binding. As a reminder, the inhibition is the change of the read-out against control, counted positive when it falls. A word on the IC50: it is the point on the concentration scale where inhibition reaches its midpoint.
